Values after ≈ are worked out from the molar mass of the structure shown.
Columns and labels:
Type in all cases: functional
Aspergillus flavus [1] = test: Antifungal activity against Aspergillus flavus JLC 40437 by broth microdilution method
Method in brief: (§1)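 MICs were determined by broth microdilution following NCCLS guidelines (M38-P for filamentous fungi). The panel covered four yeast species and two Aspergillus species, with two strains per species. Itraconazole served as positive control.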

Pichia kudriavzevii [2] = test: Antifungal activity against Candida krusei JLC 30386 by broth microdilution method; method in brief: as §1
Cryptococcus neoformans [3] = test: Antifungal activity against Cryptococcus neoformans JLC 50123 by broth microdilution method; method in brief: as §1
Candida albicans [4] = test: Antifungal activity against Candida albicans JLC 31374 by broth microdilution method; method in brief: as §1
Aspergillus fumigatus [5] = test: Antifungal activity against Aspergillus fumigatus JLC 30883 by broth microdilution method; method in brief: as §1
Pichia kudriavzevii [6] = test: Antifungal activity against Candida krusei JLC 30366 by broth microdilution method; method in brief: as §1
Cryptococcus neoformans [7] = test: Antifungal activity against Cryptococcus neoformans JLC 50122 by broth microdilution method; method in brief: as §1
Aspergillus fumigatus [8] = test: Antifungal activity against Aspergillus fumigatus JLC 30506 by broth microdilution method; method in brief: as §1
Candida parapsilosis [9] = test: Antifungal activity against Candida parapsilosis JLC 30365 by broth microdilution method; conditions: Lodderomyces parapsilosis; method in brief: as §1
Candida albicans [10] = test: Antifungal activity against Candida albicans JLC 30364 by broth microdilution method; method in brief: as §1
Aspergillus flavus [11] = test: Antifungal activity against Aspergillus flavus JLC 30784 by broth microdilution method; method in brief: as §1
Candida parapsilosis [12] = test: Antifungal activity against Candida parapsilosis JLC 30275 by broth microdilution method; conditions: Lodderomyces parapsilosis; method in brief: as §1

Row | Structure (SMILES) | MIC (Aspergillus flavus [1]) | MIC (Pichia kudriavzevii [2]) | MIC (Cryptococcus neoformans [3]) | MIC (Candida albicans [4]) | MIC (Aspergillus fumigatus [5]) | MIC (Pichia kudriavzevii [6]) | MIC (Cryptococcus neoformans [7]) | MIC (Aspergillus fumigatus [8]) | MIC (Candida parapsilosis [9]) | MIC (Candida albicans [10]) | MIC (Aspergillus flavus [11]) | MIC (Candida parapsilosis [12])
1 | O=c1n(-c2ccc(N3CCN(c4ccc(OC[C@H]5CO[C@](Cn6cncn6)(c6ccc(F)cc6F)O5)cc4)CC3)nc2)cnn1CCCO | 0.25 mg/L (≈ 0.37 µM) | 0.0625 mg/L (≈ 0.0925 µM) | < 0.0625 mg/L | < 0.0625 mg/L | 1 mg/L (≈ 1.48 µM) | 0.0625 mg/L (≈ 0.0925 µM) | < 0.0625 mg/L | 1 mg/L (≈ 1.48 µM) | 0.0625 mg/L (≈ 0.0925 µM) | < 0.0625 mg/L | 0.25 mg/L (≈ 0.37 µM) | 0.0625 mg/L (≈ 0.0925 µM)
2 | CCC(C)n1ncn(-c2ccc(N3CCN(c4ccc(OC[C@H]5CO[C@](Cn6cncn6)(c6ccc(F)cc6F)O5)cc4)CC3)nc2)c1=O (stereo partly drawn) | 0.25 mg/L (≈ 0.371 µM) | 0.125 mg/L (≈ 0.186 µM) | 0.5 mg/L (≈ 0.742 µM) | < 0.0038 mg/L | 0.0625 mg/L (≈ 0.0928 µM) | 0.125 mg/L (≈ 0.186 µM) | 0.5 mg/L (≈ 0.742 µM) | 0.0625 mg/L (≈ 0.0928 µM) | 0.25 mg/L (≈ 0.371 µM) | < 0.0038 mg/L | 0.25 mg/L (≈ 0.371 µM) | 0.25 mg/L (≈ 0.371 µM)
3 | O=c1n(-c2ccc(N3CCN(c4ccc(OC[C@H]5CO[C@](Cn6cncn6)(c6ccc(F)cc6F)O5)cc4)CC3)nc2)cnn1Cc1ccccc1 | 0.25 mg/L (≈ 0.353 µM) | 0.5 mg/L (≈ 0.706 µM) | 0.25 mg/L (≈ 0.353 µM) | < 0.0038 mg/L | 0.125 mg/L (≈ 0.177 µM) | 0.5 mg/L (≈ 0.706 µM) | 0.25 mg/L (≈ 0.353 µM) | 0.125 mg/L (≈ 0.177 µM) | 0.25 mg/L (≈ 0.353 µM) | < 0.0038 mg/L | 0.25 mg/L (≈ 0.353 µM) | 0.25 mg/L (≈ 0.353 µM)
4 | CC(C)(CO)Cn1ncn(-c2ccc(N3CCN(c4ccc(OC[C@H]5CO[C@](Cn6cncn6)(c6ccc(F)cc6F)O5)cc4)CC3)nc2)c1=O | 0.125 mg/L (≈ 0.178 µM) | 0.25 mg/L (≈ 0.355 µM) | 0.125 mg/L (≈ 0.178 µM) | 0.0625 mg/L (≈ 0.0888 µM) | 0.125 mg/L (≈ 0.178 µM) | 0.25 mg/L (≈ 0.355 µM) | 0.125 mg/L (≈ 0.178 µM) | 0.125 mg/L (≈ 0.178 µM) | 0.5 mg/L (≈ 0.71 µM) | 0.0625 mg/L (≈ 0.0888 µM) | 0.125 mg/L (≈ 0.178 µM) | 0.5 mg/L (≈ 0.71 µM)
5 | CC(CO)Cn1ncn(-c2ccc(N3CCN(c4ccc(OC[C@H]5CO[C@](Cn6cncn6)(c6ccc(F)cc6F)O5)cc4)CC3)nc2)c1=O (stereo partly drawn) | > 0.5 mg/L | 0.125 mg/L (≈ 0.181 µM) | 0.0625 mg/L (≈ 0.0906 µM) | 0.0625 mg/L (≈ 0.0906 µM) | > 32 mg/L | 0.125 mg/L (≈ 0.181 µM) | 0.0625 mg/L (≈ 0.0906 µM) | > 32 mg/L | 2 mg/L (≈ 2.9 µM) | 0.0625 mg/L (≈ 0.0906 µM) | > 0.5 mg/L | 
6 | CC(CO)n1ncn(-c2ccc(N3CCN(c4ccc(OC[C@H]5CO[C@](Cn6cncn6)(c6ccc(F)cc6F)O5)cc4)CC3)nc2)c1=O (stereo partly drawn) | 0.25 mg/L (≈ 0.37 µM) | > 2 mg/L | < 0.0625 mg/L | < 0.0625 mg/L | 1 mg/L (≈ 1.48 µM) | > 2 mg/L | < 0.0625 mg/L | 1 mg/L (≈ 1.48 µM) | < 0.0625 mg/L | < 0.0625 mg/L | 0.25 mg/L (≈ 0.37 µM) | < 0.0625 mg/L
7 | CC(CCO)n1ncn(-c2ccc(N3CCN(c4ccc(OC[C@H]5CO[C@](Cn6cncn6)(c6ccc(F)cc6F)O5)cc4)CC3)nc2)c1=O (stereo partly drawn) | 4 mg/L (≈ 5.8 µM) | 2 mg/L (≈ 2.9 µM) | 0.0625 mg/L (≈ 0.0906 µM) | < 0.0625 mg/L | 4 mg/L (≈ 5.8 µM) | 2 mg/L (≈ 2.9 µM) | 0.0625 mg/L (≈ 0.0906 µM) | 4 mg/L (≈ 5.8 µM) | < 0.0625 mg/L | < 0.0625 mg/L | 4 mg/L (≈ 5.8 µM) | < 0.0625 mg/L

Source: ChEMBL document CHEMBL1806410, “Design and synthesis of pyridine-substituted itraconazole analogues with improved antifungal activities, water solubility and bioavailability” (Bioorg Med Chem Lett, 2011)
